Results: article PMC12848671 (Chemical & Biomedical Imaging, 2025)
Where two headings read alike, the source gives them in different places. Ends that are not written are not given here. * marks the point of attachment. 125I = [125I]*

Tests used:
HEK293-hACE2 cells [1] = settings: 36 h
[2] = Chemical stability by analytical HPLC; type: physicochemical; settings: 1 mg/mL, 37 °C, 24 h
Method in brief: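 For acid stability, test peptide at 1 mg/mL in diluted HCl (pH 2), held at 37 °C for up to 24 h. Purity by analytical HPLC on a C18 column: A = acetonitrile/0.1% TFA, B = water/0.1% TFA, 65-40-0% B over 0-20-20.1 min, 1 mL/min, room temperature.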

HEK293-hACE2 cells [3] = settings: even at a concentration of 36.27 μM; 36 h
wild-type C57BL/6 mice = assay: 68Ga-DOTA-Omi-X PET/CT, wild-type mice; type: in vivo, mouse; settings: 3.7 MBq i.v., PET 2 h P.I.
[4] = Radiochemical stability in 0.01 M PBS; type: physicochemical; settings: radio-TLC, mean ± SD
[5] = Radiochemical stability in 10% FBS; type: in vitro ADME; settings: radio-TLC, mean ± SD
HEK293-hACE2 cells [6] = type: cell-based, human; settings: 2 × 10^6 cells/mL, 0.5 mL, γ-counter, mean ± SD, three repetitions
K18-hACE2 mice = assay: 125I-based SPECT/CT in vivo distribution, K18-hACE2 mice; design: species or system mouse
Method in brief: (§1)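 Male mice, 4 months old, n = 5 per strain, anaesthetised with isoflurane (1.5%–2% induction, 1%–1.5% maintenance). Each got 3.28 ± 0.42 MBq of the 125I-labelled test peptide via the lateral tail vein. SPECT (35 keV, MLEM, 28 min) at 1 and 6 h post-injection, followed by CT. Manual 3D ROIs gave uptake (counts/mm3) in heart, lungs, liver and GI tract.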

C57BL/6 mice = assay: 125I-based SPECT/CT in vivo distribution, wild-type mice; design: species or system mouse; settings: WT C57BL/6 mice, i.v., by 6 h P.I.
Method in brief: as §1

CC(C)C[C@H](NC(=O)[C@H](CC(C)C)NC(=O)[C@H](CCC(=O)O)NC(=O)[C@H](Cc1ccccc1)NC(=O)[C@H](CO)NC(=O)[C@H](CC(C)C)NC(=O)[C@@H](NC(=O)[C@@H](NC(=O)[C@@H](NC(=O)[C@H](CCCNC(=N)N)NC(=O)[C@H](Cc1ccc(O)cc1)NC(=O)[C@@H]1CCCN1C(=O)[C@H](CCC(N)=O)NC(=O)[C@@H](N)Cc1c[nH]cn1)C(C)C)C(C)C)C(C)C)C(=O)N[C@@H](Cc1c[nH]cn1)C(=O)O [Omi-X]
cell-division rate (CFDA SE) (HEK293-hACE2 cells [1]; 54.410 μM (100 μg/mL)): slightly inhibited | cell-division rate (CFDA SE) (HEK293-hACE2 cells [1]; low-dose 0.544 μM (1 μg/mL)): no significant difference | cell-division rate (CFDA SE) (HEK293-hACE2 cells [1]; medium-dose 5.441 μM (10 μg/mL)): no significant difference | chemical stability of the peptide sequence ([2]; diluted HCl (pH = 2), analytical HPLC C18): chemically stable | chemical stability of the peptide sequence ([2]; weakly acidic environment: diluted HCl (pH = 2), analytical HPLC): > 95% | effect on cell cycle distribution (HEK293-hACE2 cells [3]): no significant effect

CC(C)C[C@H](NC(=O)[C@H](CC(C)C)NC(=O)[C@H](CCC(=O)O)NC(=O)[C@H](Cc1ccccc1)NC(=O)[C@H](CO)NC(=O)[C@H](CC(C)C)NC(=O)[C@@H](NC(=O)[C@@H](NC(=O)[C@@H](NC(=O)[C@H](CCCNC(=N)N)NC(=O)[C@H](Cc1ccc(O)cc1)NC(=O)[C@@H]1CCCN1C(=O)[C@H](CCC(N)=O)NC(=O)[C@H](Cc1c[nH]cn1)NC(=O)CN1CCN(CC(=O)O)CCN(CC(=O)O)CCN(CC(=O)O)CC1)C(C)C)C(C)C)C(C)C)C(=O)N[C@@H](Cc1c[nH]cn1)C(=O)O [^68Ga-DOTA-Omi-X, metal not drawn]
ACE2-specific targeting (wild-type C57BL/6 mice): did not appear to show significant ACE2-specific targeting | radiochemical stability (4 h) in 0.01 M PBS [4]: 96.10 ± 0.75% | radiochemical stability (4 h) in 10% FBS [5]: 94.10 ± 1.55%

TVCGPKKSTNLVKNK [Omi-B]
radioactive uptake rate in HEK293-hACE2 cells (ACE2-binding rate) (HEK293-hACE2 cells [6]): 15.04% ± 2.98%

^125I-Omi-X: 125I-labeled Omi-X for SPECT imaging (HQPY(125I)RVVVLSFELLH)
clearance from circulation (K18-hACE2 mice; i.v. tail vein, SPECT/CT 1 h P.I.): rapidly cleared from circulation | excretion of unbound tracer (K18-hACE2 mice; i.v., SPECT/CT): primarily excreted through the urinary system | organ accumulation (K18-hACE2 mice; i.v., SPECT/CT 1 h P.I.): notably accumulated in the organs highly expressing ACE2, including the lung, heart, liver, and spleen | uptake in RAAS-related organs (C57BL/6 mice): greatly reduced
